# Compound activity (PubChem)
# Rows were chosen to be rich in hits. Some 2.3% of all compounds tested hit in one or more screens of this group.
# TRPC4 inh – blocks the mouse TRPC4 cation channel | Q9QUQ5 | HEK293 TRPC4beta/mu-opioid, DAMGO-evoked Fluo4 calcium flux; hits give low values | B-score at 10 µM | actives 0.39% (n = 300,000) | AID 2247;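 active = B-score over 3 SD under the library average, no early fluorescence shift, positive overall ratio signal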
#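 Test system – stable TRPC4beta/mu-opioid receptor HEK293 cells · Probe or stimulus – DAMGO, a submaximal dose followed by a maximal one · Dosing – one concentration per compound · Signal – Fluo4 calcium fluorescence by kinetic imaging, 5 s 1 Hz baseline · Evaluation – per-well B score of integrated baseline-normalized Fluo4 ratio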
# TRPC4 potent – allosterically enhances the mouse TRPC4 cation channel; AID 2227; actives 0.42% (n = 310,000); B-score at 10 µM; Q9QUQ5; HEK293 TRPC4beta/mu-opioid, DAMGO EC20, Fluo-4 Ca2+ flux; hits give high values;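 active = B-score of calcium response area above 5 SD of library B-scores, with initial fluorescence ratio within 5 SD of library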;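 also: B-score of integrated fluorescence ratio over time as area under calcium response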
# TRPC6 inh – mouse TRPC6 channel inhibition. actives 1.1% (n = 310,000). HEK293-TRPC6, membrane potential dye, ACh-evoked depolarization; hits give low values. Q61143. B-score at 10 µM;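 active = B-score under library mean minus 3 SD, initial fluorescence not abnormally high, positive integrated signal ratio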;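 also: B-score derived from integrated fluorescence ratio over the kinetic read; more negative B-score means stronger inhibition of depolarization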
# Target sequence (Q61143 whole entry, looked up): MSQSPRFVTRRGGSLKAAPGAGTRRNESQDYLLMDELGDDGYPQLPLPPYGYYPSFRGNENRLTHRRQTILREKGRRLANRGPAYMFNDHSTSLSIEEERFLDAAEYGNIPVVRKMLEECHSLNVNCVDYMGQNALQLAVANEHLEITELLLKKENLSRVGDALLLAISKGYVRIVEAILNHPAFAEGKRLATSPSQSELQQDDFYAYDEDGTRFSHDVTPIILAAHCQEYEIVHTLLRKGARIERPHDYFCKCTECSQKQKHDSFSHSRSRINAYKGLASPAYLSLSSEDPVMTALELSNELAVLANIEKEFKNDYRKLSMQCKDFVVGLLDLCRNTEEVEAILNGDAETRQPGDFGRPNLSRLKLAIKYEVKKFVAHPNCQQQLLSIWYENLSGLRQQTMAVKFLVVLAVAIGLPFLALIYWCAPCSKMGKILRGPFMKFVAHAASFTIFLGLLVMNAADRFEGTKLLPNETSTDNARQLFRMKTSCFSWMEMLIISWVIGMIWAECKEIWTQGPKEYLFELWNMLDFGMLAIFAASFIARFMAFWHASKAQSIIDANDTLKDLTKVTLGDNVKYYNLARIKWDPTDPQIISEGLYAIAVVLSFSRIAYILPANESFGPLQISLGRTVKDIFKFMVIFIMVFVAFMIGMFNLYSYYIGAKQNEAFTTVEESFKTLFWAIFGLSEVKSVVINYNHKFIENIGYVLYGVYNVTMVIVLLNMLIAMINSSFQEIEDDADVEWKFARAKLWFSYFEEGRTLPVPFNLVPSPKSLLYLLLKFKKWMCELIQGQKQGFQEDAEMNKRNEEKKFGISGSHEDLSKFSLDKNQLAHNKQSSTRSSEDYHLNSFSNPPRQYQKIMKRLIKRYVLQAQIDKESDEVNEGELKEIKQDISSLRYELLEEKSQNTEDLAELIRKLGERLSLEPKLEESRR
# TRPC6 act – activates the mouse TRPC6 cation channel; Q61143; HEK293-TRPC6 membrane potential dye fluorescence; hits give high values; B-score at 10 µM; actives 0.13% (n = 310,000); AID 2550;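 active = B-score of the integrated fluorescence ratio above library mean plus 3 SD, and starting fluorescence ratio within library mean plus 5 SD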;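 also: higher score means more depolarization so channel activation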
# TRPC4 act – TRPC4 (mouse) channel activation; Q9QUQ5; HEK293 TRPC4beta/mu-opioid, Fluo4 calcium fluorescence; hits give high values; B-score at 10 µM; actives 0.49% (n = 310,000);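 active = B-score above 5 SD of library B-scores, and initial fluorescence ratio not above library mean plus 5 SD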;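 also: positive B-score marks a calcium rise read as TRPC4 activation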
#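 Assay system – TRPC4beta and mu-opioid receptor HEK293 stable cells · Measured by – Fluo4 fluorescence, kinetic · Schedule – dye loading 45 min room temperature, 110 s kinetic read · Read-out – B-scored integrated calcium fluorescence ratio · Controls – buffer and maximal DAMGO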
# TRPC4 spec 2 – mouse TRPC4 off-target activity of TRPC6 inhibitors, second screen. shares compounds with TRPC6 inh. HEK293 TRPC4/MOR, membrane potential dye fluorescence; channel activated by saturating DAMGO dose. inhibition, % at 10 µM. actives 42% (n = 920). AID 2776;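 active = compounds whose fluorescence signal differed from control wells by over 3 SD, either direction, in both duplicate plates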
# TRPC4 spec – mouse TRPC4 off-target activity of TRPC6 inhibitors; AID 2777; HEK293 TRPC4/mu-opioid, membrane potential fluorescence; shares compounds with TRPC6 inh; activity change, negative = inhibition, % at 10 µM; actives 61% (n = 920);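 active = rise or fall in signal beyond 3 SD of buffer-only wells in both replicate plates, either sign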;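 also: integrated kinetic ratio of fluorescence range over baseline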
# HEK293 MPD ctr 2-1 – second counter-screen for TRPC6 inhibitors: parental HEK293 cells; shares compounds with TRPC6 inh; parental HEK293 membrane potential dye fluorescence; maximal acetylcholine challenge after compound addition; signal change vs control, % at 10 µM; actives 31% (n = 920);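 active = membrane potential signal moving either way by over 3 SD of the maximum-effect control, in both duplicate plates, meaning non-specific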
# HEK293 MPD ctr-1 – parental HEK293 nonspecific activity of TRPC6 inhibitors | shares compounds with TRPC6 inh | parental HEK293 membrane potential dye fluorescence | membrane potential signal change, % at 10 µM | actives 60% (n = 920) | AID 2780;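 active = membrane potential signal shifting up or down by more than 3 SD of buffer-only wells, on both duplicate plates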
# HEK293 MPD ctr-2 – counter-screen for TRPC6 modulators: effect in parental HEK293 cells; membrane potential signal change, % at 10 µM; actives 51% (n = 2,400); shares compounds with TRPC6 inh; membrane potential dye fluorescence;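 active = membrane potential signal moves up or down beyond 5 SD from buffer-only wells, on both duplicate plates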
# HEK293 MPD ctr 2-2 – parental HEK293 nonspecific activity of TRPC6 modulators, second screen; shares compounds with TRPC6 inh; membrane potential dye fluorescence; after compound, maximal acetylcholine stimulation; inhibition, % at 10 µM; actives 14% (n = 2,400);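 active = membrane potential signal drops by more than 5 SD from the mean control signal, in both duplicate plates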;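 also: plate controls were acetylcholine ECmax control wells for no effect and buffer only wells for full effect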
# TRPC4/MOR mod – selectivity of TRPC6 modulators against mouse TRPC4 | shares compounds with TRPC6 inh | HEK293 TRPC4/mu-opioid, membrane potential fluorescence | percent change from control (negative = decrease, positive = increase), % at 10 µM | actives 69% (n = 2,400) | AID 488927;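 active = membrane potential signal moved up or down beyond 5 SD of buffer control wells, in both duplicate plates, actives on both sides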;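 also: plate controls were assay buffer wells for no effect and DAMGO maximal-effect wells for full effect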
# TRPC4 ctr inh 2 – second selectivity test of TRPC6 modulators against mouse TRPC4; shares compounds with TRPC6 inh; HEK293 TRPC4/mu-opioid, membrane potential dye fluorescence; stimulated with maximal-effect DAMGO; inhibition, % at 10 µM; actives 55% (n = 2,400); AID 488928;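 active = drop in membrane potential signal beyond 5 SD of the control wells in both duplicate plates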;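 also: TRPC4 counter screen for TRPC6 hits run under conditions tuned for TRPC6 not TRPC4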
# TRPC6 inh conf – confirmation of mouse TRPC6 inhibitors | shares compounds with TRPC6 inh | HEK293-TRPC6, membrane potential dye, ACh-evoked depolarization | inhibition, % at 10 µM | actives 43% (n = 3,300);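 active = fluorescence ratio falls more than 5 SD below the full-stimulation control mean, in both duplicate runs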;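 also: integrated fluorescence ratio of peak minus minimum over baseline after agonist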
# TRPC6 act conf – mouse TRPC6 activator confirmation. shares compounds with TRPC6 inh. HEK293-TRPC6 membrane potential dye fluorescence, FDSS. activation, % at 10 µM. actives 11% (n = 2,800). AID 488961;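 active = ratio signal rise beyond 5 SD above unstimulated control wells' mean, seen in both duplicate runs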;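 also: plate controls were buffer EC0 wells for no effect and acetylcholine ECmax response for full effect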
# * hit, by the source's call; i = inactive; · = no result given; + = active, no number.
SMILES,TRPC4 inh,TRPC4 potent,TRPC6 inh,TRPC6 act,TRPC4 act,HEK293 MPD ctr-2,HEK293 MPD ctr 2-2,TRPC4/MOR mod,TRPC4 ctr inh 2,TRPC6 inh conf,TRPC6 act conf,others
CN(CC(=O)NC1CCN(Cc2ccccc2)CC1)S(=O)(=O)c1ccc2c(c1)c(=O)n(C)c(=O)n2C,i,i,-6.05*,i,i,i,i,-11.0%*,i,i,i,
CN(CCNC(=O)c1cc2c(=O)n(C)c3ccccc3c2n1C)Cc1ccccc1,i,i,-5.25*,i,i,i,i,i,55.5%*,i,i,
CN(C)c1ccc2c3c(ccc(N(C)C)c13)C(=O)OC2,i,i,-5.95*,i,i,-408.5%*,i,-67.5%*,44.5%*,i,i,
CC(=O)C1=C(O)C(=O)N(c2ccc(S(=O)(=O)Nc3nccs3)cc2)C1c1ccc(F)cc1 (stereo unspecified),i,i,i,i,i,·,·,·,·,·,·,
CCC(C)(C)NC(=O)C(c1cccn1C)N(C(=O)Cn1nnc2ccccc21)c1ccc(OC)cc1OC (stereo unspecified),i,i,-8.13*,11.8*,i,124.5%*,i,43.5%*,41.0%*,37.5%*,68.5%*,
CCOc1cc(/C=N/NC(=O)C(=O)NCc2ccc3c(c2)OCO3)ccc1OCC(=O)N1CCOCC1,i,i,i,i,i,·,·,·,·,·,·,
O=C(NCCO)C(=O)NCC1CCCN1S(=O)(=O)c1cccs1 (stereo unspecified),i,i,i,i,i,·,·,·,·,·,·,
CCOCCCNC(=S)Nc1ccc2nc(N3CCCC3)cc(C)c2c1,i,i,-5.63*,i,i,-138.5%*,i,-25.5%*,40.5%*,44.5%*,i,
CN1CCc2c(sc3nc(SCC(N)=O)n(-c4ccc(Cl)cc4)c(=O)c23)C1,i,i,i,i,i,·,·,·,·,·,·,
O=C(Nc1nc2ccccc2n1CCN1CCCCC1)c1ccc(Cl)cc1,i,i,i,i,i,·,·,·,·,·,·,
Cc1cc(C)n2[nH]c(=O)c(N=Nc3cccc(Cl)c3)c2n1,i,i,-7.5*,i,i,-198.5%*,65.0%*,-28.0%*,37.0%*,46.5%*,i,
COc1cccc(NC(=O)COC(=O)c2ccccc2SCC(=O)N2CCCC2)c1,i,i,i,i,i,·,·,·,·,·,·,
Fc1ccc(CSc2nnc(-c3cccs3)o2)cc1,i,i,-7.43*,i,i,·,·,·,·,i,i,TRPC4 spec 2=i;TRPC4 spec=i;HEK293 MPD ctr 2-1=i;HEK293 MPD ctr-1=i
CCCn1c(C(C)Nc2nc(-c3cc(Cl)c(N)c(Cl)c3)cs2)nc2cc(Cl)c(N3CCCCC3)cc21 (stereo unspecified),i,i,i,i,i,·,·,·,·,·,·,
O=C(/C=C/c1ccc(F)cc1)NC(=S)N1CCN(Cc2ccccc2)CC1,i,i,i,i,i,·,·,·,·,·,·,
Cc1ccc(-n2ncc(C(=O)Nc3cc(Cl)cc(Cl)c3)c2C2CCNCC2)cc1C,i,i,-6.87*,i,i,·,·,·,·,i,i,TRPC4 spec 2=63.5%*;TRPC4 spec=-12.1%*;HEK293 MPD ctr 2-1=i;HEK293 MPD ctr-1=i
CCCCn1c(N)c(N(CC(C)C)C(=O)c2cc3c(s2)CCCCC3)c(=O)[nH]c1=O,i,i,i,i,i,·,·,·,·,·,·,
CC(=O)N1CCN(c2ccc(S(=O)(=O)NCCN(C(C)C)C(C)C)cc2[N+](=O)[O-])CC1,i,i,i,i,i,·,·,·,·,·,·,
CN=C1c2cc3c(Br)c(OC)ccc3n2CCN1C,i,i,-8.33*,i,i,·,·,·,·,i,i,TRPC4 spec 2=i;TRPC4 spec=-14.0%*;HEK293 MPD ctr 2-1=10.5%*;HEK293 MPD ctr-1=-279.5%*
CCO[C@H]1OC(C(=O)N2CCN(C)CC2)=C[C@@H](C)[C@@H]1CCCO,i,i,i,i,i,·,·,·,·,·,·,
COc1cc(/C=C2/SC(=S)N(Cc3ccccc3)C2=O)cc(Cl)c1O,i,37*,i,75.8*,174*,+,i,520.5%*,i,i,555.0%*,
COc1ccccc1NC(=O)NCC1CC1(Cl)Cl (stereo unspecified),i,i,i,i,i,·,·,·,·,·,·,
O=C1OCCN/C1=C\C(=O)c1ccc(Cl)cc1,i,i,i,i,i,·,·,·,·,·,·,
Cn1c(=O)c2sccc2n(Cc2ccccc2)c1=O,i,i,i,i,i,·,·,·,·,·,·,
CC(=O)NCCn1c(SCc2ccccc2F)nc2ccccc2c1=O,i,i,i,i,i,·,·,·,·,·,·,
CCOc1ccc(S(=O)(=O)N2CCCCC2)cc1NC(=O)C1CSC2(C)CCC(=O)N12 (stereo unspecified),i,i,-8.33*,12.3*,i,152.0%*,i,33.0%*,i,67.5%*,106.0%*,
COc1ccc(CCN2CC(C(=O)N3CCC(O)(c4ccccc4)CC3)CCC2=O)cc1 (stereo unspecified),i,i,i,i,i,·,·,·,·,·,·,
O=C(O)c1cccnc1C(=O)N1CCc2c([nH]c3ccccc23)C1C(F)(F)F (stereo unspecified),i,i,i,i,i,·,·,·,·,·,·,
O=C(NCc1cccnc1)/C(=C/c1ccc(Cl)cc1)NC(=O)c1ccccc1,i,i,-5.62*,i,i,i,i,i,i,i,i,
